Screens from PubChem BioAssay.
The list is not random: actives were taken first. Their share in the collection is about 2.9%.
RORA act – activates the human nuclear receptor RORA. CHO-K1 Gal4-RORA LBD luciferase reporter, luminescence; percent increase over mock-subtracted basal signal. activation, % at 10 µM. 1.5% of 65,000 active;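 active means activation above the mean of all tested compounds plus 3 SD, cut at about 49% in these data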;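 further: 0% = DMSO-treated RORA cells and 100% = added signal equal to DMSO minus mock-transfected cells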
mHtt clearance – mutant huntingtin protein clearance | HeLa Exon1htt(103Q)mCFP, aggregate imaging; zero = plate's median compound well | inhibition, % at 1.5 µM | 0.42% of 47,000 active | AID 853;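 active means inhibition of aggregate fluorescence above about 70%, also judged a hit by eye on the cell image, limit read from the data, passing the limit was not always enough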;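 further: cells exposed to compound for three days before fixation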
JNK3 blocker – inhibitors of human JNK3 kinase; P53779; purified JNK3 kinase activity, HTS; inhibition, % at 8 µM; 0.61% of 60,000 active; AID 746; in the data active means inhibition above about 17%;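 further: 0% = DMSO and 100% = reference inhibitor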
Target sequence (P53779 whole entry, looked up): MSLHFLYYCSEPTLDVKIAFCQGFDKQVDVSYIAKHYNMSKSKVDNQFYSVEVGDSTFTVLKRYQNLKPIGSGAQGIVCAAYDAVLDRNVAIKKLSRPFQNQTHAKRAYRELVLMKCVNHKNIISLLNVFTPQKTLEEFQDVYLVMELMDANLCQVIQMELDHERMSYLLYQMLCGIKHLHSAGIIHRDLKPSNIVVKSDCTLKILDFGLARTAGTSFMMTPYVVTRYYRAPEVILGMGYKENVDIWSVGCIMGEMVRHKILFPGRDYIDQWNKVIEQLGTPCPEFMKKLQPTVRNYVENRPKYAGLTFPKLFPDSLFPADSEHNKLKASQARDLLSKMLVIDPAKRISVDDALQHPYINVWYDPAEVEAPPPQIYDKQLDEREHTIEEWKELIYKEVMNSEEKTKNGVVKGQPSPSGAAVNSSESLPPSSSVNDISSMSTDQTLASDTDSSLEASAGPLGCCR
ROCK2 inh – blocks human Rho kinase 2 activity; O75116; purified ROCK2, Kinase-Glo ATP depletion luminescence; inhibition, % at 6 µM; 0.35% of 60,000 active;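 active means inhibition above the screen-wide mean inhibition plus 3 SD, cut at about 18% in these data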;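 further: plate controls were DMSO wells for no effect and Y-27632 control wells after no-enzyme background subtraction for full effect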
SF1 activator – SF-1 (human) activation. Q13285. CHO-K1 Gal4-SF-1 LBD luciferase reporter; % increase over DMSO SF-1-specific signal. activation, % at 10 µM. 1.9% of 65,000 active;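 active means activation above the mean activation of all tested compounds plus 3 SD, cut at about 50% in these data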
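Test system: CHO-K1 cells with Gal4–hSF-1 LBD chimera plus Gal4-driven luciferase; Input: 4,000 cells/well; Compound: 10 µM only; Times: 20 h compound treatment, 37 °C; Measured by: steady-glow luciferase luminescence, read after 15 min reagent incubation; Measure: percent activation versus DMSO; Control set: DMSO and mock-transfected background; Replicates: one test per compound.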
PKA kinase inh – blocks human protein kinase A activity; inhibition, % at 6 µM; P17612; 0.1% of 65,000 active; PKA Kemptide phosphorylation, Kinase-Glo ATP luminescence;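 active means inhibition above the screen-wide mean inhibition plus 3 SD, cut at about 21% in these data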
An asterisk follows results filed as active; i = inactive; ? = inconclusive; . = not tested or not shown; ! = a repeat was not active.

SMILES | RORA act | mHtt clearance | JNK3 blocker | ROCK2 inh | SF1 activator | PKA kinase inh
CCOC(=O)N1CCC(c2cc(=O)n3[nH]c(C)c(-c4ccc(F)cc4)c3n2)CC1 | -14.5 | 81.5* | -1.6 | -4.6 | 7.7 | 6.5
Cc1oc(C(C)(C)C)cc1C(=O)Nc1ccc2c(c1)OCCO2 | 63.5* | 6.6 | 3.4 | 1.7 | 57.0* | 1.1
C=CCOC(=O)c1sc(N2C(=O)c3oc4ccccc4c(=O)c3C2c2ccco2)nc1C (stereo unspecified) | 23.9 | . | -2.8 | 3.2 | 32.3 | 5.2
Cc1ccc(-c2nnc(-c3ccc(Br)cc3)o2)o1 | 25.2 | . | -5.7 | 2.9 | 75.1* | 4.5
CCc1ccccc1NS(=O)(=O)c1ccc2[nH]cc(C(=O)NCC3CCCO3)c(=O)c2c1 (stereo unspecified) | -26.2 | 94.4* | -5.5 | 1.3 | -2.7 | 2.7
Cc1ccc(Cl)cc1NC1=NC(=S)N(C(C)C)C12CCCCC2 | . | -5.6 | . | . | . | .
COCCOC(=O)c1[nH]c2c(c1C)C(=O)C(C(=O)OC)C(C)C2 (stereo unspecified) | 55.9* | 57.7 | -0.9 | 0.3 | 47.1 | 6.8
O=C(Nc1cccc2nsnc12)c1cccs1 | 78.2*! | -72.3 | -9.9 | -4.2 | 24.2 | -1.0
Clc1ccc(OCc2nc(-c3ccncc3)no2)c(Br)c1 | 58.9* | . | -1.0 | 0.8 | 43.9 | -1.4
CCc1nnc(SCc2cn3c(C)cc(C)nc3n2)n1N | -18.8 | 9.4 | -6.6 | 5.1 | 0.1 | 0.7
c1csc(-c2nnsc2-c2nc3ccccc3[nH]2)c1 | 9.5 | . | -1.2 | -0.7 | 20.8 | 3.0
CC1CCc2c(sc3nc(SCc4nc(-c5ccccc5)no4)n(C)c(=O)c23)C1 (stereo unspecified) | -18.6 | . | -1.9 | 3.1 | -0.6 | 4.9
CC(C)(C)NC(=O)NC(=O)COc1ccccc1C#N | 47.2 | . | 2.9 | 3.1 | 60.1* | 5.5
CCn1c(=O)c(C(=O)Nc2nc3ccccc3[nH]2)c(O)c2ccccc21 | -18.5 | 2.0 | 3.8 | 7.5 | -36.8 | 7.1
CCn1c(SCC(=O)Nc2nc3ccc(C)cc3s2)nc2c(c1=O)SC(C)C2 (stereo unspecified) | -28.4 | . | 3.4 | -1.1 | -18.6 | -5.2
COc1ccc(Cl)cc1C(=O)Nc1nnn(C)n1 | 7.0 | . | 1.8 | 1.5 | -24.2 | 10.7
CCCOC(=O)Nc1nc2ccccc2o1 | 33.9 | 30.4 | 0.0 | 3.2 | 58.2* | -0.9
CCOC(=O)c1c(NC(=O)c2cc(C3CC3)on2)sc2c1CCCC2 | -21.0 | . | 4.9 | 5.7 | 11.2 | 10.1
O=C1CCCc2[nH]nc(-c3cccnc3)c21 | -17.4 | . | . | . | -6.3 | 2.0
COc1ccccc1NC(=O)CSc1nnnn1-c1ccc(C)cc1 | . | 73.5* | . | . | . | .
O=C(Nc1ccc(Nc2ccccc2)cc1)c1ccc(Br)o1 | 49.4* | -44.4 | -2.6 | 8.2 | 47.4 | 9.8
CC1=CCC(Cc2nc3ccccc3o2)C1(C)C (stereo unspecified) | 10.3 | 76.9* | -2.5 | 1.2 | -8.3 | -1.0
O=C(C1CC=CCC1)N1CCN(C(=O)C2CC=CCC2)CC1 (stereo unspecified) | . | -32.7 | . | . | . | .
CC1(C)CC(=O)C=C(NCCN2CCN(C(=O)Nc3ccc(Cl)c(Cl)c3)CC2)C1 | 14.3 | . | 0.0 | 2.3 | -15.3 | -3.6
CCC1CCCCN1C(=O)c1cc(-c2ccc(Cl)c(Cl)c2)on1 (stereo unspecified) | 54.4* | . | -0.5 | 7.2 | 39.7 | 6.8
SMILES | RORA act | mHtt clearance | JNK3 blocker | ROCK2 inh | SF1 activator | PKA kinase inh
CC1CCN(C(=O)c2cc(-c3ccccc3O)on2)CC1 | 63.8* | . | -8.1 | -1.6 | 99.1* | 6.0
CCCCOc1ccc(C(=O)Nc2cccc(C)n2)cc1 | 55.3* | -36.3 | -5.4 | -3.6 | 59.1* | -3.1
Cc1cc(Nc2ccccc2C(=O)O)nc2nc3ccccc3c(=O)n12 | -0.9 | . | 2.5 | 8.2 | -6.0 | 12.0
c1ccc(-c2noc(C3CCCCC3)n2)nc1 | 60.7* | ? | 7.0 | -8.7 | 55.8* | 0.3
COCCCn1cnc2oc3nc4ccccc4nc3c2c1=O | 50.2* | . | -2.3 | -0.3 | 33.9 | 0.7
CCOc1ccc(NC(=O)c2ccccc2CO)cc1 | 51.4* | 34.4 | -5.5 | 1.0 | 71.2* | 3.0
CC(C)C1Cc2c(sc3[nH]c(=S)n(Cc4ccccc4)c(=O)c23)CO1 (stereo unspecified) | . | -14.5 | . | . | . | .
CN(C(=O)c1cnccn1)c1nnc(-c2cccnc2)s1 | 6.9 | . | 0.8 | 4.5 | -1.1 | 12.2
O=C(Nc1ccc2c(c1)OCCO2)c1ccc(Br)o1 | 32.9 | 23.2 | 12.7 | -5.6 | 58.8* | -2.0
CC(=O)N=c1c(C#N)cc2c(=O)n3cccc(C)c3nc2n1CC(C)C | 2.2 | . | 5.6 | -1.7 | -13.7 | 6.4
CC1CCC(NC(=O)Cn2c(=O)[nH]c3ccsc3c2=O)CC1 (stereo unspecified) | 51.1* | 19.8 | . | . | 46.7 | 7.6
Cc1ccc2cc(CN(Cc3ccco3)C(=O)c3cccs3)c(=O)[nH]c2c1 | 76.2* | -99.6 | 4.2 | 2.6 | 44.8 | -2.0
O=C(c1ccco1)N1CCCN(C(=O)c2ccco2)CC1 | 5.1 | . | 2.6 | 2.3 | -6.1 | -0.8
CC(C)N=c1cc2n(-c3ccc(Cl)cc3)c3ccccc3nc-2cc1Nc1ccc(Cl)cc1 | 14.4 | . | 0.8 | 3.5 | -28.9 | 0.6
CCOC(=O)C1=C(CS(=O)(=O)c2ccc(F)c(C)c2)NC(=O)NC1c1ccc(O)c(O)c1 (stereo unspecified) | 5.0 | . | 2.8 | 5.7 | 14.6 | 4.3
Cc1ccc(-n2cc(-c3ccccc3)[nH]c2=O)cc1F | 39.9 | . | -4.6 | 4.2 | 86.8* | 4.0
c1ccc(-c2n[nH]c3c2CCC3)cc1 | -3.3 | -37.5 | 18.0* | 3.7 | -2.9 | 6.8
c1ccc(OCc2nc(-c3ccccc3)no2)cc1 | 39.9 | . | 0.0 | -1.0 | 55.5* | -0.8
N#CCCSc1ncnc2c1oc1ccccc12 | 2.1 | i | 27.8* | 6.1 | -3.7 | 1.3
Cc1nc2ccc(NC(=O)N3CCCCC3)cc2s1 | 30.2 | 52.7 | 1.2 | 2.3 | 53.7* | 4.2
Cc1cc(C(=O)Nc2sc(C)c(-c3ccc(F)cc3)c2C(N)=O)no1 | 37.8 | . | -0.2 | 4.3 | 84.9* | 12.6
O=C(Nc1cnc2ccccc2c1)c1cccc(-n2cnnn2)c1 | 37.3 | 27.4 | 3.8 | 4.4 | 56.2* | 4.1
CC(C)CC1NC(=O)N(CC(=O)c2ccc3c(c2)OCCO3)C1=O (stereo unspecified) | 57.4* | . | . | . | 83.9* | -3.7
COC(=O)/C=c1/sc2nc3ccccc3n2c1=O | -11.3 | . | 1.9 | 7.8 | -3.0 | 5.4
N#Cc1c(N)nc2c(c1-c1ccco1)CCCCC2 | -9.0 | . | 31.6* | 9.0 | -25.0 | 3.2
O=C(O)CCCC(=O)N(Cc1ccccc1)Cc1ccccc1 | 8.8 | . | 0.1 | 0.7 | 5.6 | 4.9
CC1N(C)c2cc(NC(=O)c3ccco3)ccc2C1(C)C (stereo unspecified) | 33.1 | . | -14.9 | -0.8 | 71.3* | 6.7
COc1cc(/C=C/c2cc(OC(C)=O)c3ccccc3n2)c(OC(C)=O)c([N+](=O)[O-])c1 | . | -26.8 | . | . | . | .
c1ccc2c(c1)nc(N1CCOCC1)c1c3ccccc3[nH]c21 | 25.6 | -0.6 | 58.7* | -2.0 | -10.3 | 5.1
